Data on 14 compounds can be found in ChEMBL document CHEMBL1137700, “New transition metal ion complexes with benzimidazole-5-carboxylic acid hydrazides with antitumor activity” (Eur J Med Chem, 2009).

Test [1] concerns A549. Put plainly: Cytotoxicity against human A549 cells after 72 hrs by Alamar Blue assay. Type of test: functional, cell-based. The following applies: A549, 72 h. In outline: (§1)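 Cells seeded and grown at 37 °C under 5% CO2 for 24 h, then compounds in DMSO added in duplicate wells. Exposure 72 h at 37 °C, then media replaced with fresh media plus AlamarBlue and fluorescence read. Growth was computed from mean fluorescence at time zero, after 72 h with test substance, and after 72 h with vehicle control. IC50 derived.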

For test [2], the system named is MCF7. Nature of the test: Cytotoxicity against human MCF7 cells after 72 hrs by Alamar Blue assay. In kind it is functional, cell-based. The following applies: MCF7, 72 h. In outline:
as §1
(The colour change of resazurin is a common sign of viable cells or microbes.)

In general, IC50 refers to the midpoint of a concentration-inhibition curve. On to `COC(=O)c1cccc2oc(-c3cccc4oc(-c5ccccc5O)nc34)nc12`, for which the IC50 in test [1] turned out to be 2 µM; in test [2], 1.4 µM.
For `CC(C)=NNC(=O)c1cc2nc(C)[nH]c2cc1[N+](=O)[O-]`, in that order: greater than 100 µM and greater than 100 µM.
Take `CC(C)=NNC(=O)c1ccc2[nH]c(C)nc2c1`: the IC50 in test [1] and in test [2] was greater than 100 µM in each case.
As for `Cc1nc2cc(C(=O)N/N=C\c3c[nH]c4ccccc34)c([N+](=O)[O-])cc2[nH]1`, the IC50 in test [1] and in test [2] was greater than 100 µM in each case.
On to `Cc1nc2cc(C(=O)O)ccc2[nH]1`, for which the IC50 in test [1] and in test [2] was greater than 100 µM each time.
In the case of `CCOC(=O)c1ccc2[nH]c(C)nc2c1`, the results for the IC50 in test [1] and in test [2] were greater than 100 µM and 62 µM, respectively.
For `CCOC(=O)c1cc2nc(C)[nH]c2cc1[N+](=O)[O-]`, in that order: greater than 100 µM and greater than 100 µM.
As for `Cc1ccc(/C=N\NC(=O)c2cc3nc(C)[nH]c3cc2[N+](=O)[O-])cc1`, the IC50 in test [1] was 73 µM; in test [2], 3 µM.
For `Cc1nc2cc(C(=O)N/N=C\c3ccccn3)c([N+](=O)[O-])cc2[nH]1`, in that order: greater than 100 µM and greater than 100 µM.
With `Cc1nc2cc(C(=O)NN)c([N+](=O)[O-])cc2[nH]1`, the IC50 in test [1] and in test [2] was greater than 100 µM throughout.
As for `Cc1nc2cc(C(=O)N/N=C\c3ccco3)c([N+](=O)[O-])cc2[nH]1`, the IC50 was greater than 100 µM in test [1] and 81 µM in test [2].
For `Cc1nc2cc(C(=O)N/N=C\c3ccc(C)o3)c([N+](=O)[O-])cc2[nH]1`, in that order: greater than 100 µM and greater than 100 µM.
As to `CCN1CCN(C(=O)N[C@@H](C(=O)N[C@@H]2C(=O)N3C(C(=O)O)=C(CSc4nnnn4C)CS[C@H]23)c2ccc(O)cc2)C(=O)C1=O` [CEFOPERAZONE], the half-inhibitory concentration (IC50) in test [1] and in test [2] was greater than 100 µM throughout.
As for `CO[C@@]12[C@H](COC(N)=O)C3=C(C(=O)C(C)=C(N)C3=O)N1C[C@@H]1N[C@@H]12` [MITOMYCIN], the IC50 in test [1] was 0.4 µM; in test [2] it was 0.2 µM.
